Experimental data: ChEMBL document CHEMBL1129956, “4-substituted-3-phenylquinolin-2(1H)-ones: acidic and nonacidic glycine site N-methyl-D-aspartate antagonists with in vivo activity” (J Med Chem, 1997)

How the values were obtained:
Mus musculus [1] = assay: Compound was evaluated in vivo for their ability to protect against audiogenic seizure in DBA/2 mice when administered 20 mg/kg ip 30 min prior to noise stimulation out of 8 mice tested; format: functional; conditions: route intraperitoneal
Method in brief: (§1)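 DBA/2 mice given compound intraperitoneally 30 min before noise stimulation, with protection from audiogenic seizure scored. Results are reported as an ED50 (mg/kg) or as number of mice protected per number tested at a single dose.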

[2] = molecular target: Glutamate receptor ionotropic, NMDA 1 (Rattus norvegicus, UniProt P35439); assay: In vitro ability to displace [3H]L-689,560 binding to glycine site on the N-methyl-D-aspartate (NMDA) glutamate receptor 1 from rat cortical membranes
Method in brief: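 Glycine-site antagonist [3H]L-689,560 displaced from rat cortex/hippocampus membranes. IC50 (concentration inhibiting 50% of specific binding) taken from 5-point inhibition curves as the geometric mean of at least three experiments. A compound giving under 50% inhibition at 100 μM in two experiments is reported as >100 μM.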

[3] = molecular target: Glutamate receptor ionotropic, NMDA 1 (Rattus norvegicus) (UniProt P35439); assay: (§2) Evaluated to antagonize NMDA responses in a rat cortical slice preparations; format: functional
Method in brief: (§3)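 Rat cortical slice preparation; antagonist-induced rightward shift of the NMDA concentration–response curve used to calculate apparent Kb; values are the means of three determinations.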

Mus musculus [4] = assay: compound was evaluated in vivo for their ability to protect against audiogenic seizure in DBA/2 mice when administered 100 mg/kg ip 30 min prior to noise stimulation out of 8 mice tested; format: functional; conditions: route intraperitoneal; method in brief: as §1
Mus musculus [5] = assay: compound was evaluated in vivo for their ability to protect against audiogenic seizure in DBA/2 mice when administered 50 mg/kg ip 30 min prior to noise stimulation out of 8 mice tested; format: functional; conditions: route intraperitoneal; method in brief: as §1
Mus musculus [6] = assay: Evaluated in vivo for their ability to protect against audiogenic seizure in DBA/2 mice when administered 20 mg/kg ip 30 min prior to noise stimulation out of 8 mice tested; conditions: route intraperitoneal
Mus musculus [7] = assay: compound was evaluated in vivo for their ability to protect against audiogenic seizure in DBA/2 mice when dosed ip 30 min prior to noise stimulation and it is evaluated as ED50 value; format: functional; method in brief: as §1
[8] = molecular target: Glutamate NMDA receptor (Rattus norvegicus) (UniProt P35439+Q00959+Q00960+Q00961+Q62645+Q8VHN2+Q9R1M7); assay: as §2; format: functional; method in brief: as §3
Mus musculus [9] = assay: Compound was evaluated in vivo for their ability to protect against audiogenic seizure in DBA/2 mice when dosed ip 30 min prior to noise stimulation; format: functional; method in brief: as §1
[10] = molecular target: Glutamate receptor ionotropic, NMDA 1 (Rattus norvegicus) (UniProt P35439); assay: In vitro ability to displace [3H]L-689,560 binding to glycine site on the N-methyl-D-aspartate glutamate receptor 1 from rat cortical membranes at 10 uM
Mus musculus [11] = assay: Compound was evaluated in vivo for their ability to protect against audiogenic seizure in DBA/2 mice when dosed ip 30 min prior to noise stimulation and it is evaluated as ED50 value; format: functional; method in brief: as §1
Mus musculus [12] = assay: Evaluated in vivo for their ability to protect against audiogenic seizure in DBA/2 mice when administered 100 mg/kg ip 30 min prior to noise stimulation out of 8 mice tested; conditions: route intraperitoneal

`CC(=O)COc1c(-c2ccccc2)c(O)nc2cc(Cl)ccc12` was tested, and the “No. of mice protected” value (Mus musculus [1]) was 5, the IC50 [2] was 1.7 µM and the Kb [3] was 11.4 µM.
For `O=C(NCc1ccccc1)c1c(-c2ccccc2)c(=O)[nH]c2cc(Cl)ccc12`, the IC50 [2] was over 100 µM.
In the case of `CN(C)c1c(-c2ccccc2)c(=O)[nH]c2cc(Cl)ccc12`, the IC50 [2] is reported as over 100 µM.
In the case of `CN(C)CCCNc1c(-c2ccccc2)c(O)nc2cc(Cl)ccc12`, the “No. of mice protected” value (Mus musculus [4]) is reported as 6, the “No. of mice protected” value (Mus musculus [5]) is reported as 1 and the IC50 [2] is reported as 4.2 µM.
`O=C(Cc1ccccc1)Nc1c(-c2ccccc2)c(O)nc2cc(Cl)ccc12` gave an IC50 [2] of over 100 µM.
Compound `O=C(O)Cc1c(-c2ccccc2)c(=O)[nH]c2cc(Cl)ccc12` has an IC50 [2] of 0.16 µM.
With `Cc1noc(CCc2c(-c3ccccc3)c(O)nc3cc(Cl)ccc23)n1` the IC50 [2] was 3.5 µM and the “No. of mice protected” value (Mus musculus [6]) was 4.
In the case of `COC(=O)Cc1c(-c2ccccc2)c(=O)[nH]c2cc(Cl)ccc12`, the IC50 [2] is reported as 1.1 µM.
In the case of `CN(C)C(=O)COc1c(-c2ccccc2)c(O)nc2cc(Cl)ccc12`, the IC50 [2] is reported as 11.6 µM.
With `CN(C)CCNC(=O)C(=O)Nc1c(-c2ccccc2)c(O)nc2cc(Cl)ccc12` the IC50 [2] was 25 µM and the “No. of mice protected” value (Mus musculus [6]) was 2.
`O=c1[nH]c2cc(Cl)ccc2c(O)c1-c1ccccc1` gave an ED50 (Mus musculus [7]) of 4.5 mg/kg and a Kb [8] of 0.88 µM.
Compound `CN(C)CCOc1c(-c2ccccc2)c(O)nc2cc(Cl)ccc12` has an IC50 [2] of 11 µM.
For `NC(=O)COc1c(-c2ccccc2)c(O)nc2cc(Cl)ccc12`, the “No. of mice protected” value (Mus musculus [1]) was 0 and the Kb [3] was 3.1 µM.
Work on `NC(=O)CCc1c(-c2ccccc2)c(=O)[nH]c2cc(Cl)ccc12` yielded an IC50 [2] of 0.19 µM.
Compound `N#CCOc1c(-c2ccccc2)c(O)nc2cc(Cl)ccc12` has an ED50 (Mus musculus [9]) of 16.3 mg/kg, an IC50 [2] of 0.32 µM and a Kb [3] of 4.7 µM.
`O=c1[nH]c2cc(Cl)ccc2c(CCc2nn[nH]n2)c1-c1ccccc1` showed an IC50 [2] of 0.24 µM.
In the case of `CN(C)CCNC(=O)Cc1c(-c2ccccc2)c(O)nc2cc(Cl)ccc12`, the inhibition [10] is reported as 29% and the “No. of mice protected” value (Mus musculus [6]) is reported as 0.
`C/C(COc1c(-c2ccccc2)c(O)nc2cc(Cl)ccc12)=N\O` showed an ED50 (Mus musculus [11]) of 9.4 mg/kg, an IC50 [2] of 0.78 µM and a Kb [3] of 2.8 µM.
With `CS(=O)(=O)Nc1c(-c2ccccc2)c(O)nc2cc(Cl)ccc12` the IC50 [2] was 0.27 µM, the Kb [8] was 2.2 µM and the “No. of mice protected” value (Mus musculus [6]) was 0.
In the case of `NC(=O)CCc1c(-c2ccccc2)c(O)nc2cc(Cl)ccc12`, the Kb [8] is reported as 2.9 µM and the “No. of mice protected” value (Mus musculus [6]) is reported as 1.
For `O=c1[nH]c2cc(Cl)ccc2c(NS(=O)(=O)c2ccccc2)c1-c1ccccc1`, the IC50 [2] was 1.19 µM.
For `O=C(O)CC(=O)Nc1c(-c2ccccc2)c(O)nc2cc(Cl)ccc12`, the Kb [8] was 11.6 µM and the “No. of mice protected” value (Mus musculus [6]) was 2.
For `NC(=O)COc1c(-c2ccccc2)c(=O)[nH]c2cc(Cl)ccc12`, the IC50 [2] was 0.42 µM.
`O=C(O)COc1c(-c2ccccc2)c(O)nc2cc(Cl)ccc12` was tested, and the IC50 [2] was 0.11 µM, the Kb [8] was 1.25 µM and the “No. of mice protected” value (Mus musculus [6]) was 3.
For `Oc1nc2cc(Cl)ccc2c(CCc2nnn[nH]2)c1-c1ccccc1`, the Kb [8] was 1.6 µM and the “No. of mice protected” value (Mus musculus [12]) was 0.
With `O=C(O)C(=O)Nc1c(-c2ccccc2)c(O)nc2cc(Cl)ccc12` the Kb [8] was 4.5 µM and the “No. of mice protected” value (Mus musculus [6]) was 0.
For `Nc1c(-c2ccccc2)c(O)nc2cc(Cl)ccc12`, the Kb [8] was 10.5 µM.
`O=C(O)CC(=O)Nc1c(-c2ccccc2)c(=O)[nH]c2cc(Cl)ccc12` was tested, and the IC50 [2] was 1.1 µM.
Compound `O=C(O)COc1c(-c2cccc(Oc3ccccc3)c2)c(=O)[nH]c2cc(Cl)ccc12` has an IC50 [2] of 0.024 µM.
